Experimental data published in ChEMBL document CHEMBL1773035, “SHAFTS: a hybrid approach for 3D molecular similarity calculation. 2. Prospective case study in the discovery of diverse p90 ribosomal S6 protein kinase 2 inhibitors to suppress cell migration” (J Med Chem, 2011).

Tests used:
HCT-116 [1] = assay: Antiproliferative activity against human HCT116 cells over expressing RSK2 after 48 hrs by MTT assay; type: functional, cell-based; settings: HCT-116, 48 h
Procedure, shortened: (§1)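 Formazan dissolved in DMSO, absorbance read at 570 nm. Inhibition = (1 − A570 compound/A570 control)×100. Screening concentration 100 μM (control 10 μM). IC50 from curves, ≥3 independent tests, attempted when inhibition at 100 μM exceeded 40%.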

[2] = target: Proto-oncogene tyrosine-protein kinase receptor Ret (Homo sapiens) (UniProt P07949); assay: Inhibition of RET at 10 uM by ELISA based method
Procedure, shortened: (§2)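 Tyrosine kinase profiling by ELISA-based method, ATP at Km for each enzyme; percent inhibition at 10 μM, mean of at least two independent tests.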

[3] = target: Vascular endothelial growth factor receptor 1 (Homo sapiens) (UniProt P17948); assay: Inhibition of Flt1 at 10 uM by ELISA based method; procedure, shortened: as §2
MDA-MB-231 [4] = assay: Antiproliferative activity against human MDA-MB-231 cells over expressing RSK2 at 10 uM after 48 hrs by MTT assay; type: functional; settings: MDA-MB-231, 48 h
[5] = target: Mitogen-activated protein kinase 8 (Homo sapiens) (UniProt P45983); assay: Inhibition of JNK1 at 1 uM
MCF7 [6] = assay: Antiproliferative activity against human MCF7 cells over expressing RSK2 after 48 hrs by MTT assay; type: functional, cell-based; settings: MCF7, 48 h; procedure, shortened: as §1
[7] = target: Proto-oncogene tyrosine-protein kinase Src (Homo sapiens) (UniProt P12931); assay: Inhibition of c-Src at 10 uM by ELISA based method; procedure, shortened: as §2
Sequence of Proto-oncogene tyrosine-protein kinase Src (Homo sapiens) (P12931 2-536 limits assumed): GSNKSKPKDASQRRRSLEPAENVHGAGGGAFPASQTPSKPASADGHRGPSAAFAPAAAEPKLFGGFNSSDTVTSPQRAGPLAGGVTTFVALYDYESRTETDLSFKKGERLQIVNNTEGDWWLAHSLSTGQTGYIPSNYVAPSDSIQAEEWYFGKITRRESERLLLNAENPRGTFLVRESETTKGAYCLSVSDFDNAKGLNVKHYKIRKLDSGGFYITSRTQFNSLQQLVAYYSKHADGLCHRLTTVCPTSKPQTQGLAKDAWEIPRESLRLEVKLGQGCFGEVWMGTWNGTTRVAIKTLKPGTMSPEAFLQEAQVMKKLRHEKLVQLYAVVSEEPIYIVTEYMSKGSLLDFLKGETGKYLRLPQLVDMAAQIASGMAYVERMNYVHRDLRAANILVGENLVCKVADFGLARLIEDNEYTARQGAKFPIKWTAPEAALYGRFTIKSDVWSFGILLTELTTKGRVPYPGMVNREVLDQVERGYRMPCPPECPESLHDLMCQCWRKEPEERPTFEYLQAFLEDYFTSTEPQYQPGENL

[8] = target: Ribosomal protein S6 kinase beta-1 (Homo sapiens) (UniProt P23443); assay: Inhibition of p70S6K at 1 uM
[9] = target: Mitogen-activated protein kinase 14 (Homo sapiens) (UniProt Q16539); assay: Inhibition of p38alpha at 1 uM
[10] = target: Platelet-derived growth factor receptor beta (Homo sapiens) (UniProt P09619); assay: Inhibition of PDGFRbeta at 10 uM by ELISA based method; procedure, shortened: as §2
Sequence of Platelet-derived growth factor receptor beta (Homo sapiens) (P09619 whole entry): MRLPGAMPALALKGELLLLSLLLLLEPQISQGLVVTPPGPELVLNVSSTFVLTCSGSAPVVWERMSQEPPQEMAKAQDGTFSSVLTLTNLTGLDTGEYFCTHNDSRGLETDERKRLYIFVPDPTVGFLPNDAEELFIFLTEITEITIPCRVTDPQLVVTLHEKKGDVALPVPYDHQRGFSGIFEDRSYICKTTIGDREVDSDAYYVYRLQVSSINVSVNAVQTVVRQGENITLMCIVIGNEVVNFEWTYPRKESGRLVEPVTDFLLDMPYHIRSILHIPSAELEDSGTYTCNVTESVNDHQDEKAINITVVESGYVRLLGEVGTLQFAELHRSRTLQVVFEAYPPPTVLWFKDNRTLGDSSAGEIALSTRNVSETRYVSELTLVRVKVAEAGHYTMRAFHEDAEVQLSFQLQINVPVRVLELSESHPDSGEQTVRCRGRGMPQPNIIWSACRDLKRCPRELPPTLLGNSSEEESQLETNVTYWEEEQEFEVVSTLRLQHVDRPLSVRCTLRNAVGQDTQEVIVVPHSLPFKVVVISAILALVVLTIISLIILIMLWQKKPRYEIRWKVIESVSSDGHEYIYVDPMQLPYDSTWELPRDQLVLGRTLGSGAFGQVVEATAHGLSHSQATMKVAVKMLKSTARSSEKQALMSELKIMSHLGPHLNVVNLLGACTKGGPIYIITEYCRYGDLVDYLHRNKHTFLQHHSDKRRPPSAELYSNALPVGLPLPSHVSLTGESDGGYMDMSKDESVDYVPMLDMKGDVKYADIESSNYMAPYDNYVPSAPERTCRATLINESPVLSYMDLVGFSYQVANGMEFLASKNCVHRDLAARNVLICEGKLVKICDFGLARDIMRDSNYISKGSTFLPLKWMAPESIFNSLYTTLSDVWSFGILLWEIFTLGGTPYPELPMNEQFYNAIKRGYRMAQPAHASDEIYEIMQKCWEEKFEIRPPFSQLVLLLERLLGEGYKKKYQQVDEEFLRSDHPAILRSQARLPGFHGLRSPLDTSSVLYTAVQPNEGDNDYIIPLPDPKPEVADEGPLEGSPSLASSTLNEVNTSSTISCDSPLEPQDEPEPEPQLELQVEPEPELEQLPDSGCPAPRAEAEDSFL

MDA-MB-231 [11] = assay: Antiproliferative activity against human MDA-MB-231 cells over expressing RSK2 after 48 hrs by MTT assay; type: functional, cell-based; settings: MDA-MB-231, 48 h; procedure, shortened: as §1
[12] = target: Ribosomal protein S6 kinase alpha-5 (Homo sapiens) (UniProt O75582); settings: 1 uM
Sequence of Ribosomal protein S6 kinase alpha-5 (Homo sapiens) (O75582 whole entry, looked up): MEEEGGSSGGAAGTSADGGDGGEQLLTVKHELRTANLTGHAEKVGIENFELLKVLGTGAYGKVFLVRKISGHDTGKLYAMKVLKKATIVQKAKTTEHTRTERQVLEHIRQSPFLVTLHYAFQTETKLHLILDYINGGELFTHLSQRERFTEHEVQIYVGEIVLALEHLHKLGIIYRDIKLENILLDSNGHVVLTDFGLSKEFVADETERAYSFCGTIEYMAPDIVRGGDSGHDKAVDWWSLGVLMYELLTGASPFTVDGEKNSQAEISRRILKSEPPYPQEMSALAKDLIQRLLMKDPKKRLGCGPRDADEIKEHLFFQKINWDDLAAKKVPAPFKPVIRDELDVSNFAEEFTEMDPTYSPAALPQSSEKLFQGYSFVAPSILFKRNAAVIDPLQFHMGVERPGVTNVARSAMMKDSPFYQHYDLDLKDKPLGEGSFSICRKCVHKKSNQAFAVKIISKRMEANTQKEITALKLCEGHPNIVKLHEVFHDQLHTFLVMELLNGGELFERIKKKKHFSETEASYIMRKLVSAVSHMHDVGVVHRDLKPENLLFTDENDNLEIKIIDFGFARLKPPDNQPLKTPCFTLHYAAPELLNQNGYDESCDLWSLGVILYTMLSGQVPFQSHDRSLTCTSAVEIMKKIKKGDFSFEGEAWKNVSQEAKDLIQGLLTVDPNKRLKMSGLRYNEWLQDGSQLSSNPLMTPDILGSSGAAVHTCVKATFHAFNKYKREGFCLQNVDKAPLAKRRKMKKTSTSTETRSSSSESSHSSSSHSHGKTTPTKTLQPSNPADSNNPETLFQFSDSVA

[13] = target: Tyrosine-protein kinase ABL1 (Homo sapiens) (UniProt P00519); assay: Inhibition of ABL at 10 uM by ELISA based method; procedure, shortened: as §2
[14] = target: Mitogen-activated protein kinase 1 (Homo sapiens) (UniProt P28482); assay: Inhibition of ERK2 at 1 uM
[15] = target: Ephrin type-A receptor 2 (Homo sapiens) (UniProt P29317); assay: Inhibition of EPHA2 at 10 uM by ELISA based method; procedure, shortened: as §2
[16] = target: Mast/stem cell growth factor receptor Kit (Homo sapiens) (UniProt P10721); assay: Inhibition of c-Kit at 10 uM by ELISA based method; procedure, shortened: as §2
Sequence of Mast/stem cell growth factor receptor Kit (Homo sapiens) (P10721 whole entry): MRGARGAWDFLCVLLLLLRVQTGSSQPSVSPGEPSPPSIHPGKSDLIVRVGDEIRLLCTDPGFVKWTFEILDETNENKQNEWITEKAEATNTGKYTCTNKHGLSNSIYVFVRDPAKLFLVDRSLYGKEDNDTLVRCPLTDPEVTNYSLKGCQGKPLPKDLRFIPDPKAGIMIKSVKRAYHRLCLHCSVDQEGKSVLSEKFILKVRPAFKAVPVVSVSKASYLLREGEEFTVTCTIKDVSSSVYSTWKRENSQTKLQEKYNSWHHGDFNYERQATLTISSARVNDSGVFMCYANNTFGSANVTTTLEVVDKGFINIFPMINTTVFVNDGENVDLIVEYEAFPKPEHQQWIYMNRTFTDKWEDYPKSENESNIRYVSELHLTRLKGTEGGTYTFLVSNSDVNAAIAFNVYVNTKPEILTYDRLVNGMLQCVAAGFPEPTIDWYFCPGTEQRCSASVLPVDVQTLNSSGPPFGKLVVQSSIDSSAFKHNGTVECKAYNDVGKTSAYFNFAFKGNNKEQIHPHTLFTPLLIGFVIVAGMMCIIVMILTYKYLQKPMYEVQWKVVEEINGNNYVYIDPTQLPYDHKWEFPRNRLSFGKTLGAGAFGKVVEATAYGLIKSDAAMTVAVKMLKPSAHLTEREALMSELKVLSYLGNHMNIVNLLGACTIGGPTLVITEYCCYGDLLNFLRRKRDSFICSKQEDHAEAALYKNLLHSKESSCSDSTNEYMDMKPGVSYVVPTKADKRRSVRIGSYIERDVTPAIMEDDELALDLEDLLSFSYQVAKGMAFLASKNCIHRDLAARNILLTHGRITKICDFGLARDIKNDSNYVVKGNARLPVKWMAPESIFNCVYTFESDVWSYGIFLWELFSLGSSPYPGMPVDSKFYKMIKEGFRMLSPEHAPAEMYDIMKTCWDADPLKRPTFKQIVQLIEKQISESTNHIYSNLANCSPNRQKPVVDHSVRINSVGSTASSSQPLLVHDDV

[17] = target: T1, Ribosomal protein S6 kinase alpha-3 (Homo sapiens, UniProt P51812); settings: 1 uM
T1 sequence (P51812 whole entry): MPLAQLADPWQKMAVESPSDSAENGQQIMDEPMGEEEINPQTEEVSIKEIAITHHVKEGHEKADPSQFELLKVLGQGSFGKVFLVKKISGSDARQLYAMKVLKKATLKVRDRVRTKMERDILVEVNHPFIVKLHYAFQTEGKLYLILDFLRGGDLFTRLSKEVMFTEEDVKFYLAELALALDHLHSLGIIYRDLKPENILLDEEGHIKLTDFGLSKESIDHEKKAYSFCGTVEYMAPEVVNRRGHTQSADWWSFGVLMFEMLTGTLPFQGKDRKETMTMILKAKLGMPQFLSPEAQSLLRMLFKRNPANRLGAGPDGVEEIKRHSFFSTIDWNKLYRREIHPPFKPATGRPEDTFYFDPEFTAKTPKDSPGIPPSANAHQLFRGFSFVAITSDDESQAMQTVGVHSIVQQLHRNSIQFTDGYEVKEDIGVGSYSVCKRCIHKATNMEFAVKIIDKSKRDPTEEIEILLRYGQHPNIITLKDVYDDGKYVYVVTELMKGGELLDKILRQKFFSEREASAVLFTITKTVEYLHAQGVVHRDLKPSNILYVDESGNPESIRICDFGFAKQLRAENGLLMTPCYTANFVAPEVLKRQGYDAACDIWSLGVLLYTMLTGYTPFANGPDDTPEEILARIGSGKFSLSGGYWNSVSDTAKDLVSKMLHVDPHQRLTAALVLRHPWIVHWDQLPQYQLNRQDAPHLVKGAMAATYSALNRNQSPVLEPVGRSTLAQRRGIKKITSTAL

[18] = target: Epidermal growth factor receptor (Homo sapiens) (UniProt P00533); assay: Inhibition of EGFR at 10 uM by ELISA based method; procedure, shortened: as §2
HCT-116 [19] = assay: Antiproliferative activity against human HCT116 cells over expressing RSK2 at 10 uM after 48 hrs by MTT assay; type: functional; settings: HCT-116, 48 h
[20] = target: 3-phosphoinositide-dependent protein kinase 1 (Homo sapiens) (UniProt O15530); assay: Inhibition of PDK1 at 1 uM
[21] = target: Fibroblast growth factor receptor 1 (Homo sapiens) (UniProt P11362); assay: Inhibition of FGFR1 at 10 uM by ELISA based method; procedure, shortened: as §2
[22] = target: Vascular endothelial growth factor receptor 2 (Homo sapiens) (UniProt P35968); assay: Inhibition of KDR at 10 uM by ELISA based method; procedure, shortened: as §2
[23] = target: Protein kinase C alpha type (Homo sapiens) (UniProt P17252); assay: Inhibition of PKCalpha at 1 uM
[24] = target: T1, Ribosomal protein S6 kinase alpha-3; assay: Inhibition of RSK2 after 60 mins
Procedure, shortened: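 Recombinant RSK2 (20 ng) preincubated 20 min at room temperature with compound in HEPES pH 7.4 buffer (MgCl2, EGTA, Tween 20, BGG) with 25 μM S6 peptide; started with ATP (10 μM final), 60 min at room temperature. ADP Quest fluorescence read at ex 530/em 590 nm. IC50 from curves of ≥3 independent tests, measured when inhibition at 10 μM exceeded 30%.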

MCF7 [25] = assay: Antiproliferative activity against human MCF7 cells over expressing RSK2 at 10 uM after 48 hrs by MTT assay; type: functional; settings: MCF7, 48 h
[26] = target: Platelet-derived growth factor receptor alpha (Homo sapiens) (UniProt P16234); assay: Inhibition of PDGFRalpha at 10 uM by ELISA based method; procedure, shortened: as §2

## Cn1cc(C2=C(c3cn(CCCSC(=N)N)c4ccccc34)C(=O)NC2=O)c2ccccc21 [BISINDOLYLMALEIMIDE IX]
HCT-116 [1]
  IC50: 840 nM
[2]
  inhibition: 71.8%
[3]
  inhibition: 73.2%
MDA-MB-231 [4]
  inhibition at 10 µM: 97.1%
[5]
  inhibition: 5%
MCF7 [6]
  IC50: 1960 nM
[7]
  inhibition: 37.4%
[8]
  inhibition: 94%
[9]
  inhibition: 16%
[10]
  inhibition: 32.4%
MDA-MB-231 [11]
  IC50: 1770 nM
[12]
  inhibition: 98%
[13]
  inhibition: 37.9%
[14]
  inhibition: 3%
[15]
  inhibition: 70.7%
[16]
  inhibition: 58%
[17]
  inhibition: 98%
[18]
  inhibition: 36.6%
HCT-116 [19]
  inhibition at 10 µM: 95.2%
[20]
  inhibition: 16%
[21]
  inhibition: 61.2%
[22]
  inhibition: 74.4%
[23]
  inhibition: 97%
[24]
  IC50: 10 nM
MCF7 [25]
  inhibition at 10 µM: 95.3%
[26]
  inhibition: 32.6%
